Assay results reported in PubChem BioAssay AID623886 (Johns Hopkins Ion Channel Center, 2012).
Activity calls are given as the source filed them.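 Rule for the calls: active = peak inhibition of the KCNQ2 potassium channel above 30% at some tested dose, plus a fitted dose response curve; inactive = no inhibition at any dose, or no curve.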

These compounds were tested against Potassium voltage-gated channel subfamily KQT member 2 (Rattus norvegicus) (UniProt O88943) (assay: block of rat KCNQ2 potassium channel – cell-based, FluxOR thallium flux, concentration-response, selectivity assay for KCNK9 inhibitor project, SAR follow-up (AID 623886)). Details: KCNQ2 cell line, FluxOR thallium flux fluorescence; series mostly up to 30 µM; thallium flux ratio, lower = inhibition: at the top concentration.
Potassium voltage-gated channel subfamily KQT member 2 (Rattus norvegicus), sequence (O88943 whole entry, looked up): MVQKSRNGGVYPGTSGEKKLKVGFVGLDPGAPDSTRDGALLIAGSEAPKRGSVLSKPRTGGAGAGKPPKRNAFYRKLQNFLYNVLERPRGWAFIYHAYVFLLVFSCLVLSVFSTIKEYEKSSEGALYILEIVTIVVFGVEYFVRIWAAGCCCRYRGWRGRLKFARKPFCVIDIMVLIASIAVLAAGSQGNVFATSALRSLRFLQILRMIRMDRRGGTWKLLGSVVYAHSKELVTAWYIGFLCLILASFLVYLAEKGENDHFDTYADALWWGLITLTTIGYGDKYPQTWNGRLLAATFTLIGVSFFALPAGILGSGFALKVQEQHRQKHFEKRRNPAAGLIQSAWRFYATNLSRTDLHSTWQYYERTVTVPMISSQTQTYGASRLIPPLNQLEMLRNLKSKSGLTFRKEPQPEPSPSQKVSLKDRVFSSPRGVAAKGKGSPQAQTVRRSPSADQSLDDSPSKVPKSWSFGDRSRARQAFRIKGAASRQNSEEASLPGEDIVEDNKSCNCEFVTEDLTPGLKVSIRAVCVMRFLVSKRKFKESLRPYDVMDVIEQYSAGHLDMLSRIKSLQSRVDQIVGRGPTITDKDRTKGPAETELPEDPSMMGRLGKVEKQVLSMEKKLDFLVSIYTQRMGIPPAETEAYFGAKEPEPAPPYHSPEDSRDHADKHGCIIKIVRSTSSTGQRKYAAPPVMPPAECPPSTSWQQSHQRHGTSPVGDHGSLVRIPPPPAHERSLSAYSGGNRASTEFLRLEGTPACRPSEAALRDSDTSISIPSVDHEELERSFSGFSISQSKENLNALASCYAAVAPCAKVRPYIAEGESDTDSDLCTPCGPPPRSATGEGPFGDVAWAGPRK
Summary of the method: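 Assay system: CHO cells expressing KCNQ2 potassium channel / Also added: K2SO4/Tl2SO4 stimulus (5x stock 25 mM, 7 mM) / Schedule: FluxOR dye loading 90 min, compound pre-exposure 20 min, both room temperature / Detection: kinetic thallium-sensitive dye fluorescence / Measure: fluorescence range-to-baseline ratio / Benchmarks: XE-991 full block / Replication: duplicate or more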

Thallium flux ratio, lower = inhibition, inactive:
Cc1cccc(C(=O)Nc2cccc(C(=O)Nc3ccccc3)c2)c1 0.18, Cc1cccc(C(=O)Nc2ccccc2C(=O)Nc2ccccc2)c1 0.171, Cc1cccc(NC(=O)c2ccccc2NC(=O)c2ccccc2)c1 0.206, Cc1cccc(C(=O)Nc2ccc(C(=O)Nc3ccccc3)cc2)c1 0.198, Cc1cccc(NC(=O)c2cccc(NC(=O)c3ccccc3)c2)c1 0.187
